In PubChem BioAssay:
Records with an inconclusive call do not appear. The source made the active and inactive calls.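 How the source made its calls, unless noted: active means cell viability at or below a set limit in both duplicate runs, the limit being the all-compound median minus 4 SD (cut at about 23% in these data, passing the limit was not always enough); inconclusive means no clear call, values can overlap the other calls; inactive means the rest.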

Experiments:
[1] = S. cerevisiae growth inhibition in permissive medium (OD615), pilot counter-assay for S. cerevisiae lifespan shortening project, permissive growth control (AID 705;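 active means growth inhibition above 25% in both replicates, a cutoff set 3 SD above the mean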); settings: OD615, 24 h, at 10 µM, hits give high values
Procedure, shortened: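 System: Engineered DeaD yeast | Buffer or medium: SC raffinose/galactose permissive medium | Incubation: Cells pre-grown 4 h, then 24 h compound exposure, 30 °C humidified | Measured by: Absorbance (optical density) at 615 nm | Read-out: Reduction in yeast growth (OD615)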

[2] = S. cerevisiae growth inhibition in restrictive medium, OD615, pilot screen, restrictive growth control, yeast lifespan reduction project (AID 706;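 active means growth inhibition above a set limit, 3 SD over mean compound inhibition, in both replicates, cut at about 43% in these data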;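 further: modified DeaD lifespan yeast strain shifted to restrictive glucose medium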); settings: OD615, 48 h, at 10 µM, hits give high values
Procedure, shortened: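 Material: modified S. cerevisiae; Medium: glucose-based CSMM-D restrictive medium; Compound dosing: one concentration, 10 µM final, 0.25% DMSO; Incubation: 48 h compound exposure at 30 °C; Measured by: OD615.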

[3] = doxorubicin toxicity protection in MRP-1 cells – H69AR cells, CellTiter-Glo, duplicate, MRP-1 activator project, pilot screen (AID 807;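 active means viability increase at or above a cutoff of the median across tested compounds plus 3 SD, cut at about 8.5% in these data, passing the limit was not always enough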;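 further: compound pretreatment 18-22 h then 72 h combined with doxorubicin; 0% = doxorubicin alone and 100% = vehicle without doxorubicin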); settings: H69AR viability with doxorubicin, CellTiter-Glo luminescence; at 10 µM; hits give high values
[4] = viability of HCT116 without oncogenic beta-catenin – human colon tumor cells, pilot screen (AID 823); settings: HCT116 beta-catenin knockout viability, CellTiter-Glo, 60 h; at 10 µM; hits give low values;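 further: 0% = wells killed by 20 µM Hyamine and 100% = untreated DMSO cell wells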
[5] = viability of PTEN-null HCT116 cells – cell-based, HCT116 clonal line, CellTiter-Glo, pilot screen (AID 824;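 active means viability at or below 27.92% in each of two runs, the all-compound median minus 4 SD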;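 further: 0% = 20 µM Hyamine control and 100% = vehicle cell control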); settings: HCT116 PTEN-deleted viability, 60 h, at 10 µM, hits give low values
[6] = RAM pathway blockade in budding yeast – dse1pr::URA3 reporter, 5-FOA selection, pilot screen (AID 869;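 active means inhibition over a set limit, the all-compound mean plus 3 SD, in both replicate runs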;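 further: 0% = DMSO wells with no growth and 100% = 10 µM 1-NA-PP1 with full growth; RAM network block rescues cells from 5-FOA so hits raise OD615 growth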); settings: S. cerevisiae dse1pr::URA3 5-FOA growth, OD615, 2 d; at 10 µM; hits give high values; strain carries analog-sensitive mutant Cbk1 kinase
[7] = RAM signaling pathway blockade in yeast – S. cerevisiae, Pdr1DBD-CYC8 efflux-inhibited sensitized strain, primary screen (AID 1298;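 active means RAM network inhibition above 8.4% in each of two replicates, 3 SD over the compound average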;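 further: 0% = DMSO untreated cells without growth and 100% = 10 µM 1-NA-PP1 full growth; higher means more yeast growth rescued from 5-FOA killing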); settings: S. cerevisiae cbk1-as DSE1-URA3 strain, 5-FOA growth OD615, 2 d; at 50 µM; hits give high values

O=C1c2ccccc2C(=O)N1Cc1nc2ccccc2c(=O)n1CCCn1ccnc1
inactive: growth inhibition [1] -3.57% | growth inhibition [2] 0.74% | viability increase [3] -1.98% | viability [4] 96.3% | viability [5] 101% | inhibition [6] 0.915% | RAM network inhibition [7] 4.3%

COc1cc(NC(=O)CN2CC(c3ccccc3)CC2=O)cc(OC)c1 (stereo not given)
inactive: growth inhibition [1] -20.8% | growth inhibition [2] -10.4% | viability increase [3] 0.18% | viability [4] 100% | viability [5] 99.4% | inhibition [6] 1.27% | RAM network inhibition [7] 1.83%

O=C(CN1CCOc2ccccc21)NC1CCCCCCC1
inactive: growth inhibition [1] -14.2% | growth inhibition [2] 21.8% | viability increase [3] -5.54% | viability [4] 75.5% | viability [5] 78.2% | inhibition [6] 1.38% | RAM network inhibition [7] 0.83%

O=C(CCCOc1ccccc1)Nc1ccc2c(c1)OCCO2
inactive: growth inhibition [1] 1.88% | growth inhibition [2] 7.45% | viability increase [3] -4.17% | viability [4] 102% | viability [5] 102% | inhibition [6] 1.16% | RAM network inhibition [7] 3.58%

O=C(CCc1ccccc1)Nc1ccc(NC(=O)c2ccco2)cc1
inactive: growth inhibition [1] -5.04% | growth inhibition [2] 0.64% | viability increase [3] -1.63% | viability [4] 103% | viability [5] 93.7% | inhibition [6] 1.44% | RAM network inhibition [7] 2.56%

COc1ccc(CC(=O)c2ccc(O)cc2O)cc1OC
inactive: growth inhibition [1] -6.46% | growth inhibition [2] -7.7% | viability increase [3] -3.53% | viability [4] 95.6% | viability [5] 89.2% | inhibition [6] 1.26% | RAM network inhibition [7] 2.27%

Cc1ccccc1-c1nnc(SCC(=O)Nc2ccc3c(c2)OCCO3)n1N
inactive: growth inhibition [1] -1.12% | growth inhibition [2] 10.1% | viability increase [3] -2.18% | viability [4] 96.7% | viability [5] 91.7% | inhibition [6] 0.6% | RAM network inhibition [7] -0.27%

COc1ccccc1N(CC(=O)N1CCCCCC1)S(C)(=O)=O
inactive: growth inhibition [1] -11.6% | growth inhibition [2] -10.7% | viability increase [3] -1.57% | viability [4] 89.1% | viability [5] 92.5% | inhibition [6] 0.495% | RAM network inhibition [7] 2.63%

CCCN1CCN(CCCNC(=O)c2cc3c(=O)n(C)c4ccccc4c3n2C)CC1
inactive: growth inhibition [1] -5.02% | growth inhibition [2] 0.66% | viability increase [3] -7.07% | viability [4] 64.1% | viability [5] 65.3% | inhibition [6] 0.68% | RAM network inhibition [7] 1.89%

COc1cc2c(cc1OC)C1=C(C#N)CN(C3CCCCC3)CN1CC2
inactive: growth inhibition [1] -11.3% | growth inhibition [2] 4.15% | viability increase [3] -3.47% | viability [4] 90% | viability [5] 81.1% | inhibition [6] 2.15% | RAM network inhibition [7] 3.92%

COc1cc(N)ccc1Cc1ccc(N)cc1OC
inactive: growth inhibition [1] -5.34% | growth inhibition [2] -2.19% | viability increase [3] -4.54% | viability [4] 85.9% | viability [5] 90.8% | inhibition [6] -0.06% | RAM network inhibition [7] 6.85%

CCCc1cc(=O)oc2cc(OCC(=O)N(C)C)c(Cl)cc12
inactive: growth inhibition [1] -3.68% | growth inhibition [2] 6.56% | viability increase [3] -0.5% | viability [4] 99.6% | viability [5] 93.9% | inhibition [6] 1.73% | RAM network inhibition [7] -1.29%

Cn1c(=O)c2c(nc(SCCN3CCOCC3)n2Cc2ccc(Cl)cc2)n(C)c1=O
inactive: growth inhibition [1] -5.34% | growth inhibition [2] 16.6% | viability increase [3] -3.32% | viability [4] 87.8% | viability [5] 84.1% | inhibition [6] 2.31% | RAM network inhibition [7] -0.47%

CCN1CCN(C(=O)Nc2ccc(Cc3ccc(NC(=O)N4CCN(CC)CC4)cc3)cc2)CC1
inactive: growth inhibition [1] -9.89% | growth inhibition [2] -9.14% | viability increase [3] -2.42% | viability [4] 78.3% | viability [5] 86.7% | inhibition [6] 1.72% | RAM network inhibition [7] 2.65%

CCn1c(CNC(=O)c2ccc(OC)cc2)nnc1SC
inactive: growth inhibition [1] -3.98% | growth inhibition [2] 3.58% | viability increase [3] -1.74% | viability [4] 90.6% | viability [5] 91.9% | inhibition [6] 1.44% | RAM network inhibition [7] 4.37%
